Published values from different studies.
Sample: plasma

SMILES | system | setting | endpoint | result
CC(C)n1c(C2CCNCC2)nc2c([N+](=O)[O-])c(Br)c(Br)cc21 | human | oral, 75 mg, patients | AUC(0-t) | 288 ng·h/mL
OC[C@H]1O[C@@H](c2cc(Cc3ccc(C4CC4)cc3)c(Cl)c3c2CCO3)[C@H](O)[C@@H](O)[C@@H]1O | human | oral, 0.3 mg, single dose, fasted | AUC(0-inf) | 33.3 ng·h/mL
COc1ccc(F)cc1C(=O)NCc1ccc(-c2nn([C@@H](C)C(F)(F)F)c(N)c2C(N)=O)cc1 | human | oral, 200 mg, single dose, fasted | AUC(0-inf) | 90200 ng·h/mL
COc1ccc(-c2c(Nc3ccccn3)[nH]c3c(C4=CCCCC4)c(-c4ccccc4)nn3c2=O)cc1 | human | oral, 200 mg once daily, multiple doses, steady state, patients | AUC(0-t) | 108000 ng·h/mL
CC(=O)N(C)[C@H]1CCN(C(=O)c2cnc3c(c2)C[C@](C)(c2ccc(F)cc2)N3)C1 | male human | oral, 15 mg, multiple doses, once daily | AUC(0-inf) | 2.22 µM·h
COc1ccc2c(c1)CN(C(=O)CCN1CCC(Cc3ccccc3)CC1)CC[S@@+]2[O-] | male human | intravenous, 0.6 mg/kg, healthy volunteers | AUC(0-inf) | 3240 ng·h/mL
CC(C)c1nc(N(C)S(C)(=O)=O)nc(-c2ccc(F)cc2)c1/C=C/[C@@H](O)C[C@@H](O)CC(=O)O | human | oral, 10 mg | AUC | 60.3 ng·h/mL
O=C(COc1ccc(Cl)cc1)NC12CC(c3nnc([C@H]4C[C@@H](OC(F)(F)F)C4)o3)(C1)C2 | human | oral, 145 mg, multiple doses, once daily, steady state, healthy volunteers | AUC | 141 µM·h
CC(C)c1nc(N(C)S(C)(=O)=O)nc(-c2ccc(F)cc2)c1/C=C/[C@@H](O)C[C@@H](O)CC(=O)O | human | oral, 10 mg, single dose, healthy volunteers | AUC(0-inf) | 36.7 ng·h/mL
C=CC(=O)NC1CCN(c2ncc3ncnc(Nc4ccc(Oc5ccc6c(c5)ncn6C)c(C)c4)c3n2)CC1 | male human | intravenous, 100 µg, single dose, healthy volunteers | AUC(0-inf) | 0.00269 µM·h
